Bioassay records as filed in PubChem BioAssay.
hIAP block: blocks human intestinal alkaline phosphatase. purified IAP, CDP-Star luminescence, 30 min. inhibition, % at 10 µM. 330,000 tested, 0.12% active. AID 2544;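 active means inhibition reaching a set limit with compound at 10 µM in the primary screen, cut at about 35% in these data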;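 further: plate controls were DMSO wells with enzyme for no effect and no-enzyme buffer wells for full effect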
Target sequence (P09923 whole entry, looked up): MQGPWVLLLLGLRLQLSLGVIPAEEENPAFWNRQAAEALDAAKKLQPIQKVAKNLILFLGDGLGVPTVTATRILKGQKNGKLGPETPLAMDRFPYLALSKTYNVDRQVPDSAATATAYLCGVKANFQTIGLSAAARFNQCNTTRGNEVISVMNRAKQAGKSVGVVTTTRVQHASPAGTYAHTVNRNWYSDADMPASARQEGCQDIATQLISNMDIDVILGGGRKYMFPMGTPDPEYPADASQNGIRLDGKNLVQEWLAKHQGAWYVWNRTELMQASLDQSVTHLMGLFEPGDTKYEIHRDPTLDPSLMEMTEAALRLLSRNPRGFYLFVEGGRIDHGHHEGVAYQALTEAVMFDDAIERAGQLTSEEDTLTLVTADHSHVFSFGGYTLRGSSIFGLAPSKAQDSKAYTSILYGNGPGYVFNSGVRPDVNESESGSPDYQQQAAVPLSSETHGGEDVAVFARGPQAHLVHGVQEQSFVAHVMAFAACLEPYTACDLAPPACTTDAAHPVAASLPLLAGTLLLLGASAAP
bIAP inhibitor: blocks bovine intestinal alkaline phosphatase activity. purified bovine IAP, CDP-star luminescence, 30 min. inhibition, % at 20 µM. 190,000 tested, under 10 active. AID 1019;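 active means over 50% inhibition of intestinal alkaline phosphatase at 20 µM in the single-dose screen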
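System: purified bovine intestinal alkaline phosphatase (IAP) enzyme; Input: IAP diluted 1/65,000,000 in the well; Measured by: CDP-star luminescence signal; Compound dosing: 20 µM single dose; Incubation: 30 min reaction at room temperature.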
hIAP act: increases human intestinal alkaline phosphatase activity; P09923; purified human IAP, CDP-Star luminescence, 30 min; hits give high values; 1 = vehicle-only enzyme, 0 = enzyme-free background; activation factor at 10 µM; 330,000 tested, 0.16% active; AID 2524;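 active means activation factor of the enzyme at least 2-fold when tested at 20 µM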
mIAP activ: increases mouse intestinal alkaline phosphatase activity; muIAP, CDP-Star luminescence, 30 min; hits give high values; 1 = vehicle-only enzyme signal, 0 = enzyme-free wells; activation factor at 10 µM; 330,000 tested, 0.24% active; AID 2805;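 active means activation factor of at least 2 at 20 µM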
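also added = chemiluminescent substrate CDP-Star | test system = mouse IAP enzyme | signal = chemiluminescence readout | compound = DMSO-dissolved test compounds | incubation = 30 min at room temperature | benchmarks = DMSO wells, no-enzyme wells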
mIAP inh: blocks mouse intestinal alkaline phosphatase. purified mouse IAP, CDP-Star luminescence, 30 min. inhibition, % at 10 µM. 330,000 tested, 0.2% active. AID 2806;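 active means inhibition of at least 40% at 10 µM in the primary screen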;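 further: plate controls were DMSO with enzyme for no effect and no enzyme wells for full effect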
bIAP act: increases bovine intestinal alkaline phosphatase activity; purified bovine IAP, CDP-star luminescence, 30 min; hits give high values; fold of DMSO-control signal, blank-subtracted; activation factor at 20 µM; 200,000 tested, 0.17% active;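 active means activation factor of 2 or more at 20 µM, a signal rise over negative controls twice the positive control's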
* = called active by the depositor; i = inactive; · = not tested or not shown. The list is not random: actives were taken first. Their share in the collection is about 0.77%.

SMILES | hIAP block | bIAP inhibitor | hIAP act | mIAP activ | mIAP inh | bIAP act
CNC[C@H]1Oc2ccc(NC(=O)Nc3ccc4c(c3)OCO4)cc2C(=O)N([C@H](C)CO)C[C@@H]1C | -4 | · | 1 | 2.2* | -116 | ·
S=C(NCCSCc1c(Cl)cccc1Cl)Nc1ccccc1 | -6 | 26 | 1.1 | 2.5* | -148 | 0.7
C=CCN(c1ccccc1C(=O)NCC(=O)O)S(=O)(=O)c1ccccc1C | -4 | · | 1 | 1 | -1 | ·
O=C(NN=Cc1ccc(O)cc1)c1ccccc1NS(=O)(=O)c1cccs1 | -8 | · | 1.1 | 1 | -3 | ·
O=C(O)C1C2CCCCC2=C2CCCCC2C1C(=O)c1ccccc1 (stereo not drawn) | 1 | · | 0.99 | 1 | -4 | ·
N#CCN1C(=O)NC2(CCCc3sccc32)C1=O (stereo not drawn) | 2 | · | 0.98 | 0.89 | 11 | ·
Cc1cc(OCCCCCn2ccnc2)cc(C)c1Cl | -53 | i | 1.5 | 1.1 | -11 | 68*
C/C(=N\NC(=S)NC(C)C)c1ccc(-n2ccnc2)cc1 | -20 | 16 | 1.2 | 1 | 0 | 0.8
CC[C@H](C)[C@@H](C(=O)NCCCCCCCCCCC(=O)N1CCN(C(=O)OC(C)(C)C)CC1)n1cc(CCCCCNC(=O)OC(C)(C)C)nn1 | 0 | · | 0.99 | 2.5* | -150 | ·
O=C(COc1cc(Cl)c(Cl)cc1Cl)NC(=O)Nc1ccc2c(c1)OCCO2 | 0 | -164 | 1 | 1 | -4 | 2.6*
Oc1cc(O)cc(/C=C/c2ccc(O)c(O)c2)c1 | 6 | · | 0.94 | 0.22 | 78* | ·
CCNC(=S)NNC(=O)CSc1nc2ccccc2n1C | 5 | · | 0.95 | 0.91 | 9 | ·
COc1ccc(NC(=O)Nc2ccc3c(c2)C(=O)N([C@H](C)CO)C[C@H](C)[C@@H](CN(C)C(=O)Nc2ccc(OC)cc2)O3)cc1 | 2 | · | 0.98 | 2.3* | -134 | ·
COc1ccc(CNC(=S)NC(C)CCc2ccccc2)cc1 (stereo not drawn) | -1 | 20 | 1 | 2.4* | -140 | 0.8
CNC[C@@H]1Oc2ccc(NC(=O)Nc3ccccc3)cc2C(=O)N([C@@H](C)CO)C[C@H]1C | -8 | · | 1.1 | 2.3* | -132 | ·
CCC1CCCCN1C(=O)NC(=O)c1ccccc1 (stereo not drawn) | 15 | · | 0.85 | 1.2 | -18 | ·
O=C(NCCc1csc(-c2ccc(Cl)cc2)n1)c1ccco1 | -31 | · | 1.3 | 0.93 | 7 | ·
O=C(Nc1ccc(F)cc1F)Nc1csc2ccccc12 | 4 | · | 0.96 | 2.3* | -128 | ·
COc1ccc(CCNC(=O)c2cc(-c3ccc(C)c(C)c3O)n[nH]2)cc1OC | -91 | -37 | 1.9 | 1.1 | -8 | 1.4
CC(=O)Nc1cccc(NC(=O)C(=O)NCC(c2ccco2)N2CCc3ccccc3C2)c1 (stereo not drawn) | 20 | · | 0.8 | 0.89 | 11 | ·
C[C@@]12C(=O)OC(=O)[C@]1(C)C1CCC2O1 | 3 | · | 0.97 | 1.2 | -21 | ·
CCN1/C(=C/C=C/c2oc3ccc4ccccc4c3[n+]2CC)Oc2ccc3ccccc3c21 | 44* | -9 | 0.56 | 0.53 | 47* | 1.1
COc1cccc(NS(=O)(=O)c2cn(C)c(=O)n(C)c2=O)c1 | 16 | -409 | 0.84 | 1.1 | -6 | 5.1*
COc1ccc(/C=N/NC(=O)OC(C)(C)C)cc1OC | 14 | -21 | 0.86 | 0.99 | 1 | 1.2
Cc1cccc(C(=O)N/N=C/c2ccc[nH]2)c1 | 5 | 2 | 0.95 | 0.6 | 40* | 1
SMILES | hIAP block | bIAP inhibitor | hIAP act | mIAP activ | mIAP inh | bIAP act
CCCc1nnc(NC(=O)CCC(=O)N2CCN(Cc3cc(Cl)ccc3OC)CC2)s1 | -24 | · | 1.2 | 1 | -2 | ·
Cc1nnc(NC(=O)CSc2nnc(C)c(=O)n2N)s1 | -16 | · | 1.2 | 0.99 | 1 | ·
Cc1ccc(CC(=O)Nc2ncc([N+](=O)[O-])s2)cc1 | 12 | -9 | 0.88 | 0.92 | 8 | 1.1
CCn1c(C)nc2cc(C(=O)NNC(=S)Nc3ccc(Cl)cc3)ccc21 | -93 | · | 1.9 | 0.99 | 1 | ·
O=C(Nc1ccc(F)cc1)Nc1cccc(Br)c1 | -1 | · | 1 | 3* | -199 | ·
COc1cc(/C=C2\SC(=S)N(Nc3ccccc3)C2=O)cc(OC)c1OC | 5 | 7 | 0.95 | 0.6 | 40* | 0.9
O=C(Nc1cccc(Cl)c1)N1CCN2C(=O)c3ccccc3C12c1ccccc1 (stereo not drawn) | 17 | -8 | 0.83 | 2.1* | -108 | 1.1
CCN(CC)CCn1c(=N)n(CC(=O)c2ccc(C)cc2)c2ccccc21 | -3 | · | 1 | 0.59 | 41* | ·
CCOc1ccc(CCNC(=O)c2cc3sccc3n2C)cc1OCC | 5 | -22 | 0.95 | 1.1 | -6 | 1.2
Cc1cc(OCCCCn2ccnc2)cc(C)c1Cl | -15 | i | 1.1 | 0.96 | 4 | 16*
CC(C)(C)c1ccc(OCCNC(=S)Nc2ccccc2)cc1 | 2 | 8 | 0.98 | 2.4* | -136 | 0.9
N#CCOC(=O)c1c2c(nc3ccccc13)CCC2 | 4 | -5 | 0.96 | 0.97 | 3 | 1.1
Cc1ccc(S(=O)(=O)N(C)C)cc1NC(=S)NC(C)CCCC(C)C (stereo not drawn) | -35 | -44 | 1.4 | 3.9* | -290 | 1.4
O=C(Nc1ccc(Oc2ccc(NC(=O)Nc3ccccc3Cl)cc2)cc1)Nc1ccccc1Cl | -1 | · | 1 | 2* | -102 | ·
O=C(CSc1nncs1)Nc1ccc(N2CCCCC2)cc1 | 10 | · | 0.9 | 0.89 | 11 | ·
O=C1[C@H](Oc2ccccc2)[C@@H](c2ccccc2)N1c1ccncc1 | · | · | · | 0.99 | 0 | ·
COc1cccc(NC(=O)C2CCN(S(=O)(=O)c3ccc4c(c3)OCCO4)CC2)c1 | 16 | -152 | 0.84 | 1.5 | -49 | 2.5*
CC(=O)N/N=C/c1cc(C)n(-c2ccc(Br)cc2)c1C | -14 | -16 | 1.1 | 1.1 | -10 | 1.2
CSc1cccc(NC(=O)NCc2cccc(CNC(=O)Nc3cccc(SC)c3)c2)c1 | -34 | · | 1.3 | 2.1* | -109 | ·
Cc1ccc(NC(=O)Cc2csc(-c3ccccc3)n2)cc1F | 36* | -2 | 0.65 | 1 | -2 | 1
O=C(NC(=S)NC(c1ccccc1)c1ccncc1)c1ccccc1 (stereo not drawn) | 9 | -18 | 0.91 | 0.93 | 7 | 1.2
